The text below walks through data of ChEMBL document CHEMBL1152203, “New jasmonate analogues as potential anti-inflammatory agents” (Bioorg Med Chem, 2008).

Calls of active or inactive are those of the source. The calls are words filed in the database; no cut-off is given here.

Data set [1] relates to RAW264.7. The data set is described as follows: Antiinflammatory activity in LPS-stimulated mouse RAW264.7 cells assessed as inhibition of NO production at 3.12 uM after 24 hrs by Griess reagent method. It counts as functional, cell-based. Put shortly:
(§1)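 NO series at 3.12, 6.25 and 12.5 µM: RAW264.7 cells (1.5 × 10^5 cells/mL) co-treated with LPS (1 µg/mL) for 24 h; nitrite by Griess reagent. Means ± SD of triplicate experiments.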
In general terms: Griess reagent forms a coloured azo dye with nitrite.

In data set [2] the test system is RAW264.7. The data set is described as follows: Antiinflammatory activity in LPS-stimulated mouse RAW264.7 cells assessed as inhibition of NO production at 10 uM after 24 hrs by Griess reagent method. It counts as functional, cell-based. In short, it runs like this:
(§2)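 Samples and prostaglandin references tested at 10 and 30 µM alongside LPS (1 µg/mL) in RAW264.7 cells (1.5 × 10^5 cells/mL), 24 h; NO by Griess reagent. Triplicate experiments, means ± SD.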

The subject of data set [3] is RAW264.7. The data set is described as follows: Cytotoxicity against LPS-stimulated mouse RAW264.7 cells at 25 uM after 24 hrs by MTT assay. It counts as cell-based. The following applies: raw264.7, 24 h. Put shortly: (§3)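 Viability of RAW264.7 cells (1.5 × 10^5 cells/mL) after 24 h exposure to LPS (1 µg/mL) plus test sample, by MTT. MTT added for 4 h, formazan dissolved in DMSO, absorbance 540 nm. Means ± SD of duplicate (50, 100 µM) or triplicate (other concentrations) experiments.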
For orientation: Tetrazolium assays rely on reduction of a dye to a coloured formazan, in cell work by metabolically active cells.

Data set [4] has as its system RAW264.7. The data set is described as follows: Cytotoxicity against LPS-stimulated mouse RAW264.7 cells at 10 uM after 24 hrs by MTT assay. It counts as cell-based. The following applies: raw264.7, 24 h. In short, it runs like this: as §3
Data set [5] deals with RAW264.7. The experiment in a line: Antiinflammatory activity in LPS-stimulated mouse RAW264.7 cells assessed as inhibition of NO production at 30 uM after 24 hrs by Griess reagent method. It counts as functional, cell-based. Put shortly:
as §2

Data set [6] concerns RAW264.7. The experiment in a line: Cytotoxicity against LPS-stimulated mouse RAW264.7 cells at 3.12 uM after 24 hrs by MTT assay. It counts as cell-based. The following applies: raw264.7, 24 h. Put shortly: as §3
In data set [7] the test system is RAW264.7. The data set is described as follows: Cytotoxicity against LPS-stimulated mouse RAW264.7 cells at 12.5 uM after 24 hrs by MTT assay. It counts as cell-based. The following applies: raw264.7, 24 h. Put shortly: as §3
The test system of data set [8] is RAW264.7. The data set is described as follows: Antiinflammatory activity in LPS-stimulated mouse RAW264.7 cells assessed as inhibition of TNFalpha production after 24 hrs by ELISA. It counts as functional, cell-based. Put shortly:
(§4)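 RAW264.7 cells at 1.5 × 10^5 cells/mL, pre-incubated 18 h in 24-well plates, then stimulated with LPS (1 µg/mL) alone or with test samples for 24 h. Samples dissolved in EtOH diluted with DMEM, solvent ≤0.1% final. NO in supernatant by Griess reagent (10 min, room temperature, light protected, absorbance 540 nm); IL-6 and TNF-α by ELISA. Mean ± SD.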

Data set [9] relates to RAW264.7. The data set is described as follows: Antiinflammatory activity in LPS-stimulated mouse RAW264.7 cells assessed as inhibition of NO production after 24 hrs by Griess reagent method. It counts as functional, cell-based. In short, it runs like this: as §4
Data set [10] deals with RAW264.7. The experiment in a line: Antiinflammatory activity in LPS-stimulated mouse RAW264.7 cells assessed as inhibition of NO production at 6.25 uM after 24 hrs by Griess reagent method. It counts as functional, cell-based. In short, it runs like this: as §1
Data set [11] has as its system RAW264.7. The data set is described as follows: Antiinflammatory activity in LPS-stimulated mouse RAW264.7 cells assessed as inhibition of IL6 production at after 24 hrs by ELISA. It counts as functional, cell-based. In short, it runs like this: as §4
On the technique in general: In an ELISA, binding on a coated surface is turned into a signal by an enzyme label.

For data set [12], the system named is RAW264.7. The data set is described as follows: Cytotoxicity against LPS-stimulated mouse RAW264.7 cells at 6.25 uM after 24 hrs by MTT assay. It counts as cell-based. The following applies: raw264.7, 24 h. In short, it runs like this: as §3

For `CCCCCC1C(=O)C(Br)=CC1CC(=O)OC` (configuration not stated), the result in [1], in [2], in data set [5] and in data set [10] was Active. The Activity result in data set [3] is “Toxic”; in data set [4] it was “Toxic”; in data set [6] it was “Non-toxic”; in [7] it was “Toxic”; in data set [8] it was “Dose-dependent effect”; in data set [9], “Dose-dependent effect”. Moreover, the Activity result is “Dose-dependent effect” in data set [11] and “Non-toxic” in data set [12].
